Values after ≈ are worked out from the molar mass of the structure shown. Values belong to the compound of their own block, whether it stands above or below them. Active and inactive are the calls of the source. The calls are words filed in the database; no cut-off is given here.
How the values were obtained:
[1] = biological target: T1, Gonadotropin-releasing hormone receptor (Rattus norvegicus, UniProt P30969); test: In vitro binding affinity of Gonadotropin-releasing hormone antagonist was measured in rat pituitary cell membranes; design: species or system Pituitary gland cell, Membrane
T1 sequence (P30969 whole entry): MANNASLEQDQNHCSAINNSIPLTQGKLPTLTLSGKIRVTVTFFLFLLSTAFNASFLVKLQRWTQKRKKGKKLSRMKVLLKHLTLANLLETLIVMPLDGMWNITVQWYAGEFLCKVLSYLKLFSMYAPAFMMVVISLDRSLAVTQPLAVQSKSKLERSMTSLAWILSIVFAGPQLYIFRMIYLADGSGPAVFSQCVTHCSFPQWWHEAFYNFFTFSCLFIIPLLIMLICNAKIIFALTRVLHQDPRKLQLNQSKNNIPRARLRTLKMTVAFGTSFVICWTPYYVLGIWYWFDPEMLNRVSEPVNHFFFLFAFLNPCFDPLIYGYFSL
Outline: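 Displacement binding on pituitary cell membranes with [DAla6,NMe-Leu7,Pro9-NHEt]GnRH as standard; analogue KD values calculated from potencies relative to that standard derived from displacement data.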

Rattus norvegicus [2] = test: Potency (1 mg/rat) using anti-ovulatory assay, expressed as rat ovulating/total number of treated rats measured after sc administration; 2/8; assay type: functional, organism-based
Rattus norvegicus [3] = test: Potency (0.5 mg/rat) using anti-ovulatory assay, expressed as rat ovulating/total number of treated rats measured after sc administration; 7/7; assay type: functional, organism-based
Rattus norvegicus [4] = species: Rattus norvegicus; test: In vitro histamine release by rat mast cells.; details: read-out: ED50 (the source's name)
[5] = biological target: Gonadotropin-releasing hormone receptor (Rattus norvegicus) (UniProt P30969); test: Antagonist potency at GnRH receptor relative to a standard ([Ac-delta3Pro, DFpa2, DTrp3,6]GnRH).
Rattus norvegicus [6] = test: Potency (2.5 mg/rat) using anti-ovulatory assay, expressed as rat ovulating/total number of treated rats measured after sc administration; 7/9; assay type: functional, organism-based
Rattus norvegicus [7] = test: Potency (5 mg/rat) using anti-ovulatory assay, expressed as rat ovulating/total number of treated rats measured after sc administration; 2/5; assay type: functional, organism-based
Rattus norvegicus [8] = test: Potency (10 mg/rat) using anti-ovulatory assay, expressed as rat ovulating/total number of treated rats measured after sc administration; 0/6; assay type: functional, organism-based
Rattus norvegicus [9] = test: Potency (1 mg/rat) using anti-ovulatory assay, expressed as rat ovulating/total number of treated rats measured after sc administration; 5/8; assay type: functional, organism-based
Rattus norvegicus [10] = test: Potency (2.5 mg/rat) using anti-ovulatory assay, expressed as rat ovulating/total number of treated rats measured after sc administration; 0/8; assay type: functional, organism-based
Rattus norvegicus [11] = test: Potency (5 mg/rat) using anti-ovulatory assay, expressed as rat ovulating/total number of treated rats measured after sc administration; 1/6; assay type: functional, organism-based
Rattus norvegicus [12] = test: Potency (2.5 mg/rat) using anti-ovulatory assay, expressed as rat ovulating/total number of treated rats measured after sc administration; 5/6; assay type: functional, organism-based
Rattus norvegicus [13] = test: Potency (2.5 mg/rat) using anti-ovulatory assay, expressed as rat ovulating/total number of treated rats measured after sc administration; 5/9; assay type: functional, organism-based
Rattus norvegicus [14] = test: Potency (10 mg/rat) using anti-ovulatory assay, expressed as rat ovulating/total number of treated rats measured after sc administration; 4/4; assay type: functional, organism-based
Rattus norvegicus [15] = test: Potency (5 mg/rat) using anti-ovulatory assay, expressed as rat ovulating/total number of treated rats measured after sc administration; 0/7; assay type: functional, organism-based
Rattus norvegicus [16] = test: Potency (2.5 mg/rat) using anti-ovulatory assay, expressed as rat ovulating/total number of treated rats measured after sc administration; 7/7; assay type: functional, organism-based
Rattus norvegicus [17] = test: Potency (1 mg/rat) using anti-ovulatory assay, expressed as rat ovulating/total number of treated rats measured after sc administration; 6/6; assay type: functional, organism-based
Rattus norvegicus [18] = test: Potency (2.5 mg/rat) using anti-ovulatory assay, expressed as rat ovulating/total number of treated rats measured after sc administration; 1/8; assay type: functional, organism-based
Rattus norvegicus [19] = test: Potency (2.5 mg/rat) using anti-ovulatory assay, expressed as rat ovulating/total number of treated rats measured after sc administration; 2/9; assay type: functional, organism-based

- Kd [1]: 1.2 nM
- EC50 (Rattus norvegicus [4]): 6 µg/mL (≈ 4.36 µM)
- Relative potency [5]: 1.4
SMILES: CCCC/N=C(\NC#N)NCCCC[C@@H](NC(=O)[C@H](Cc1c[nH]cn1)NC(=O)[C@@H]1CCC(=O)N1)C(=O)N[C@@H](CO)C(=O)N[C@@H](Cc1ccc(O)cc1)C(=O)N[C@H](CCCN=C(N)N)C(=O)N[C@@H](CC(C)C)C(=O)N[C@@H](CCCCNC(C)C)C(=O)N1CCC[C@H]1C(=O)N[C@H](C)C(N)=O
- Activity (Rattus norvegicus [2]): Active
- Activity (Rattus norvegicus [3]): inactive

- Relative potency [5]: 0.42
SMILES: CC(C)C[C@H](NC(=O)[C@@H](CCCC/N=C(\NC#N)NC1CCCCC1)NC(=O)[C@H](CCCC/N=C(\NC#N)NC1CCCCC1)NC(=O)[C@H](CO)NC(=O)[C@H](Cc1c[nH]c2ccccc12)NC(=O)[C@H](Cc1c[nH]cn1)NC(=O)[C@@H]1CCC(=O)N1)C(=O)N[C@@H](CCCCNC(C)C)C(=O)N1CCC[C@H]1C(=O)N[C@H](C)C(N)=O
- Activity (Rattus norvegicus [6]): inactive

- EC50 (Rattus norvegicus [4]): 9.5 µg/mL (≈ 7.12 µM)
- Relative potency [5]: 0.3
SMILES: CC(C)C[C@H](NC(=O)[C@@H](CCCN=C(N)N)NC(=O)[C@H](Cc1ccc(O)cc1)NC(=O)[C@H](CO)NC(=O)[C@@H](CCCCNc1n[nH]c(N)n1)NC(=O)[C@H](Cc1c[nH]cn1)NC(=O)[C@@H]1CCC(=O)N1)C(=O)N[C@@H](CCCCNC(C)C)C(=O)N1CCC[C@H]1C(=O)N[C@H](C)C(N)=O
- Activity (Rattus norvegicus [7]): Weak activity
- Activity (Rattus norvegicus [8]): Active

- Kd [1]: 2.1 nM
- Relative potency [5]: 1
SMILES: CCCC/N=C(\NC#N)NCCC[C@H](NC(=O)[C@H](CO)NC(=O)[C@H](Cc1c[nH]c2ccccc12)NC(=O)[C@H](Cc1c[nH]cn1)NC(=O)[C@@H]1CCC(=O)N1)C(=O)N[C@H](CCCN/C(=N/CCCC)NC#N)C(=O)N[C@@H](CC(C)C)C(=O)N[C@@H](CCCCNC(C)C)C(=O)N1CCC[C@H]1C(=O)N[C@H](C)C(N)=O
- Activity (Rattus norvegicus [9]): Weak activity
- Activity (Rattus norvegicus [10]): Active

- Kd ([1]; pituitary gland cell): 1 nM
- EC50 (Rattus norvegicus [4]): 3.5 µg/mL (≈ 2.59 µM)
- Relative potency [5]: 1.2
SMILES: CCCC/N=C(\NC#N)NCCCC[C@H](NC(=O)[C@H](CC(C)C)NC(=O)[C@@H](CCCN=C(N)N)NC(=O)[C@H](Cc1ccc(O)cc1)NC(=O)[C@H](CO)NC(=O)[C@@H](Cc1cccnc1)NC(=O)[C@H](Cc1c[nH]cn1)NC(=O)[C@@H]1CCC(=O)N1)C(=O)N1CCC[C@H]1C(=O)N[C@H](C)C(N)=O
- Activity (Rattus norvegicus [11]): Active
- Activity (Rattus norvegicus [12]): inactive

- Relative potency [5]: 1.4
SMILES: CCCC/N=C(\NC#N)NCCCC[C@H](NC(=O)[C@H](Cc1c[nH]cn1)NC(=O)[C@@H]1CCC(=O)N1)C(=O)N[C@@H](CO)C(=O)N[C@@H](Cc1ccc(O)cc1)C(=O)N[C@H](CCCCN/C(=N/CCCC)NC#N)C(=O)N[C@@H](CC(C)C)C(=O)N[C@@H](CCCCNC(C)C)C(=O)N1CCC[C@H]1C(=O)N[C@H](C)C(N)=O
- Activity (Rattus norvegicus [13]): Weak activity

- Relative potency [5]: 0.06
SMILES: CC(C)C[C@H](NC(=O)[C@@H](Cc1cccnc1)NC(=O)[C@H](Cc1ccc(O)cc1)NC(=O)[C@H](CO)NC(=O)[C@H](Cc1ccc(Nc2n[nH]c(N)n2)cc1)NC(=O)[C@H](Cc1c[nH]cn1)NC(=O)[C@@H]1CCC(=O)N1)C(=O)N[C@@H](CCCCNC(C)C)C(=O)N1CCC[C@H]1C(=O)N[C@H](C)C(N)=O
- Activity (Rattus norvegicus [14]): inactive

- Kd [1]: 0.11 nM
SMILES: CCCC/N=C(/NCCCC[C@H](NC(=O)[C@H](CC(C)C)NC(=O)[C@@H](CCCCNC(=O)c1cccnc1)NC(=O)[C@H](CCCCNC(=O)c1cccnc1)NC(=O)[C@H](CO)NC(=O)[C@H](Cc1c[nH]c2ccccc12)NC(=O)[C@H](Cc1c[nH]cn1)NC(=O)[C@@H]1CCC(=O)N1)C(=O)N1CCC[C@H]1C(=O)N[C@H](C)C(N)=O)NC(N)=O
- Activity (Rattus norvegicus [15]): Active
- Activity (Rattus norvegicus [16]): inactive

- Relative potency [5]: 0.6
SMILES: CC(C)C[C@H](NC(=O)[C@@H](CCCCNc1n[nH]c(N)n1)NC(=O)[C@H](Cc1ccc(O)cc1)NC(=O)[C@H](CO)NC(=O)[C@H](CCCCNc1n[nH]c(N)n1)NC(=O)[C@H](Cc1c[nH]cn1)NC(=O)[C@@H]1CCC(=O)N1)C(=O)N[C@@H](CCCCNC(C)C)C(=O)N1CCC[C@H]1C(=O)N[C@H](C)C(N)=O
- Activity (Rattus norvegicus [17]): inactive
- Activity (Rattus norvegicus [18]): Active

- Kd [1]: 0.41 nM
- Relative potency [5]: 0.9
SMILES: CC(C)C[C@H](NC(=O)[C@@H](CCC/N=C(\NC#N)NCc1ccccn1)NC(=O)[C@H](CCC/N=C(\NC#N)NCc1ccccn1)NC(=O)[C@H](CO)NC(=O)[C@H](Cc1c[nH]c2ccccc12)NC(=O)[C@H](Cc1c[nH]cn1)NC(=O)[C@@H]1CCC(=O)N1)C(=O)N[C@@H](CCCCNC(C)C)C(=O)N1CCC[C@H]1C(=O)N[C@H](C)C(N)=O
- Activity (Rattus norvegicus [19]): Active
